# Assay results reported in ChEMBL document CHEMBL5724801, “EUbOPEN Chemogenomics Library - Multiplex” (2024).
# “And” between values parts separate entries of the source, which are not always exact repeats. Equal entries are not always repeated.
# Tested on: U2OS
# Assay: Multiplex assay against U2OS
# Type: toxicity, cell-based
# Conditions: human
# Outline: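 Live cells carried four stains from seeding: Hoechst33342, BioTracker Green Microtubule Cytoskeleton Dye, MitoTracker Red and Annexin V Alexa Fluor 680. They were imaged on a CQ1 microscope at 37°C and 5% CO2 after compound addition. Using CellPathfinder machine-learning gating, cells were split into Hoechst high-intensity objects or normal cells, normal cells into healthy, pyknosed or fragmented nuclei, and pyknosed cells into mitotic or apoptotic; tubulin, mitochondrial-mass and membrane-permeability phenotypes are per cents of healthy-nucleus cells.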
# [1] = 12 h, 1 µM, compound concentration 1 uM
# [2] = 12 h, 10 µM, compound concentration 10 uM
# [3] = 24 h, 1 µM, compound concentration 1 uM
# [4] = 24 h, 10 µM, compound concentration 10 uM
# [5] = 48 h, 1 µM, compound concentration 1 uM
# [6] = 48 h, 10 µM, compound concentration 10 uM
smiles,measurement,setting,value
Cc1cc(Nc2ncc(Cl)c(Nc3ccccc3S(=O)(=O)C(C)C)n2)c(OC(C)C)cc1C1CCNCC1 [CERITINIB],Population Apoptotic (%),[1],28.57% and 18.75%
same,Population Fragmented Nuclei (%),[1],3.31% and 3.57%
same,Population Healthy Nuclei (%),[1],78.68% and 58.33%
same,Population Hoechst High Intensity Objects (%),[1],0%
same,Population Membrane Permeable-Phenotype (%),[1],17.76% and 17.35%
same,Population Mitotic Cells (%),[1],71.43% and 81.25%
same,Population Normal (%),[1],100%
same,Population Pyknosed Nuclei (%),[1],18.01% and 38.1%
same,Population Tubulin-Different-Phenotype (%),[1],40.65% and 72.45%
same,Total Cell Count,[1],272 and 168
same,Population Apoptotic (%),[2],77.85% and 68.91%
same,Population Fragmented Nuclei (%),[2],0.93% and 0.8%
same,Population Healthy Nuclei (%),[2],3.43% and 4%
same,Population Hoechst High Intensity Objects (%),[2],0%
same,Population Membrane Permeable-Phenotype (%),[2],36.36% and 80%
same,Population Mitochondria Different-Phenotype (%),[2],0%
same,Population Mitotic Cells (%),[2],22.15% and 31.09%
same,Population Normal (%),[2],100%
same,Population Pyknosed Nuclei (%),[2],95.64% and 95.2%
same,Population Tubulin-Different-Phenotype (%),[2],72.73% and 60%
same,Total Cell Count,[2],321 and 125
same,Population Apoptotic (%),[3],29.58% and 27.12%
same,Population Fragmented Nuclei (%),[3],2.58% and 2.73%
same,Population Healthy Nuclei (%),[3],77.08% and 65.03%
same,Population Hoechst High Intensity Objects (%),[3],0.29% and 0%
same,Population Membrane Permeable-Phenotype (%),[3],4.09% and 6.72%
same,Population Mitotic Cells (%),[3],70.42% and 72.88%
same,Population Normal (%),[3],99.71% and 100%
same,Population Pyknosed Nuclei (%),[3],20.34% and 32.24%
same,Population Tubulin-Different-Phenotype (%),[3],29% and 47.06%
same,Total Cell Count,[3],350 and 183
same,Population Apoptotic (%),[4],83.51% and 81.55%
same,Population Fragmented Nuclei (%),[4],1.89% and 2.42%
same,Population Healthy Nuclei (%),[4],6.6% and 14.52%
same,Population Hoechst High Intensity Objects (%),[4],0%
same,Population Membrane Permeable-Phenotype (%),[4],23.81% and 50%
same,Population Mitochondria Different-Phenotype (%),[4],9.52% and 5.56%
same,Population Mitotic Cells (%),[4],16.49% and 18.45%
same,Population Normal (%),[4],100%
same,Population Pyknosed Nuclei (%),[4],91.51% and 83.06%
same,Population Tubulin-Different-Phenotype (%),[4],71.43% and 33.33%
same,Total Cell Count,[4],318 and 124
same,Population Apoptotic (%),[5],50% and 61.97%
same,Population Fragmented Nuclei (%),[5],3.8% and 3.81%
same,Population Healthy Nuclei (%),[5],77.4% and 62.38%
same,Population Hoechst High Intensity Objects (%),[5],0.2% and 0%
same,Population Membrane Permeable-Phenotype (%),[5],1.55% and 4.58%
same,Population Mitotic Cells (%),[5],50% and 38.03%
same,Population Normal (%),[5],99.8% and 100%
same,Population Pyknosed Nuclei (%),[5],18.8% and 33.81%
same,Total Cell Count,[5],501 and 210
same,Population Apoptotic (%),[6],89.1% and 93.88%
same,Population Fragmented Nuclei (%),[6],2.94% and 5.04%
same,Population Healthy Nuclei (%),[6],46.08% and 53.78%
same,Population Hoechst High Intensity Objects (%),[6],0%
same,Population Mitochondria Different-Phenotype (%),[6],7.09% and 10.94%
same,Population Mitotic Cells (%),[6],10.9% and 6.12%
same,Population Normal (%),[6],100%
same,Population Pyknosed Nuclei (%),[6],50.98% and 41.18%
same,Population Tubulin-Different-Phenotype (%),[6],46.1% and 31.25%
same,Total Cell Count,[6],306 and 119
C=CC(=O)Nc1cc(Nc2nccc(-n3cc(CN(C)C)c(-c4ccccc4)n3)n2)c(OC)cc1N1CCOCC1 [LAZERTINIB],Population Apoptotic (%),[1],37.5% and 46.67%
same,Population Fragmented Nuclei (%),[1],2.41% and 2.92%
same,Population Healthy Nuclei (%),[1],85.54% and 75.18%
same,Population Hoechst High Intensity Objects (%),[1],0%
same,Population Membrane Permeable-Phenotype (%),[1],40.14% and 54.37%
same,Population Mitotic Cells (%),[1],62.5% and 53.33%
same,Population Normal (%),[1],100%
same,Population Pyknosed Nuclei (%),[1],12.05% and 21.9%
same,Population Tubulin-Different-Phenotype (%),[1],55.63% and 64.08%
same,Total Cell Count,[1],332 and 137
same,Population Apoptotic (%),[2],49.07% and 38.89%
same,Population Fragmented Nuclei (%),[2],3.84% and 4.81%
same,Population Healthy Nuclei (%),[2],68.54% and 60.58%
same,Population Hoechst High Intensity Objects (%),[2],0%
same,Population Membrane Permeable-Phenotype (%),[2],48.88% and 50.79%
same,Population Mitotic Cells (%),[2],50.93% and 61.11%
same,Population Normal (%),[2],100%
same,Population Pyknosed Nuclei (%),[2],27.62% and 34.62%
same,Population Tubulin-Different-Phenotype (%),[2],97.39% and 85.71%
same,Population Apoptotic (%),[3],29.69% and 52.94%
same,Population Fragmented Nuclei (%),[3],2.35% and 3.45%
same,Population Healthy Nuclei (%),[3],80.94% and 73.1%
same,Population Hoechst High Intensity Objects (%),[3],0%
same,Population Membrane Permeable-Phenotype (%),[3],20% and 30.19%
same,Population Mitotic Cells (%),[3],70.31% and 47.06%
same,Population Normal (%),[3],100%
same,Population Pyknosed Nuclei (%),[3],16.71% and 23.45%
same,Population Tubulin-Different-Phenotype (%),[3],32.58% and 42.45%
same,Total Cell Count,[3],383 and 145
same,Population Apoptotic (%),[4],55.04% and 53.66%
same,Population Fragmented Nuclei (%),[4],3.46% and 5.83%
same,Population Healthy Nuclei (%),[4],64.69% and 54.37%
same,Population Hoechst High Intensity Objects (%),[4],0.25% and 0%
same,Population Membrane Permeable-Phenotype (%),[4],39.69% and 35.71%
same,Population Mitotic Cells (%),[4],44.96% and 46.34%
same,Population Normal (%),[4],99.75% and 100%
same,Population Pyknosed Nuclei (%),[4],31.85% and 39.81%
same,Population Tubulin-Different-Phenotype (%),[4],93.51% and 87.5%
same,Population Apoptotic (%),[5],61.96% and 68.33%
same,Population Fragmented Nuclei (%),[5],3% and 6.88%
same,Population Healthy Nuclei (%),[5],79.78% and 55.62%
same,Population Hoechst High Intensity Objects (%),[5],0%
same,Population Mitotic Cells (%),[5],38.04% and 31.67%
same,Population Normal (%),[5],100%
same,Population Pyknosed Nuclei (%),[5],17.23% and 37.5%
same,Population Tubulin-Different-Phenotype (%),[5],15.02% and 28.09%
same,Population Apoptotic (%),[6],64.5% and 69.23%
same,Population Fragmented Nuclei (%),[6],5.97% and 5.31%
same,Population Healthy Nuclei (%),[6],59.26% and 60.18%
same,Population Hoechst High Intensity Objects (%),[6],0%
same,Population Membrane Permeable-Phenotype (%),[6],31.6% and 30.88%
same,Population Mitotic Cells (%),[6],35.5% and 30.77%
same,Population Normal (%),[6],100%
same,Population Pyknosed Nuclei (%),[6],34.77% and 34.51%
same,Population Tubulin-Different-Phenotype (%),[6],77.43% and 79.41%
O=C1CSC(=O)N1C(CCc1ccncc1)COc1ccc(-c2cccc([N+](=O)[O-])c2)cc1 (centres undefined),Population Apoptotic (%),[1],46.67% and 30.43%
same,Population Fragmented Nuclei (%),[1],1.68% and 1.25%
same,Population Healthy Nuclei (%),[1],91.11% and 84.38%
same,Population Hoechst High Intensity Objects (%),[1],0% and 0.62%
same,Population Membrane Permeable-Phenotype (%),[1],0.26% and 4.44%
same,Population Mitochondria Different-Phenotype (%),[1],0.26% and 9.63%
same,Population Mitotic Cells (%),[1],53.33% and 69.57%
same,Population Normal (%),[1],100% and 99.38%
same,Population Pyknosed Nuclei (%),[1],7.21% and 14.37%
same,Population Tubulin-Different-Phenotype (%),[1],1.58% and 2.22%
same,Total Cell Count,[1],416 and 161
same,Population Apoptotic (%),[2],42.24% and 24.39%
same,Population Fragmented Nuclei (%),[2],2.2% and 3.42%
same,Population Healthy Nuclei (%),[2],69.51% and 68.49%
same,Population Hoechst High Intensity Objects (%),[2],0.24% and 0%
same,Population Membrane Permeable-Phenotype (%),[2],53.68% and 77%
same,Population Mitochondria Different-Phenotype (%),[2],42.11% and 86%
same,Population Mitotic Cells (%),[2],57.76% and 75.61%
same,Population Normal (%),[2],99.76% and 100%
same,Population Pyknosed Nuclei (%),[2],28.29% and 28.08%
same,Population Tubulin-Different-Phenotype (%),[2],96.84% and 85%
same,Total Cell Count,[2],411 and 146
same,Population Apoptotic (%),[3],40.38% and 40%
same,Population Fragmented Nuclei (%),[3],0.93% and 1.52%
same,Population Healthy Nuclei (%),[3],89.44% and 80.81%
same,Population Hoechst High Intensity Objects (%),[3],0.18% and 0%
same,Population Membrane Permeable-Phenotype (%),[3],0.62% and 1.88%
same,Population Mitochondria Different-Phenotype (%),[3],0.41% and 10%
same,Population Mitotic Cells (%),[3],59.62% and 60%
same,Population Normal (%),[3],99.82% and 100%
same,Population Pyknosed Nuclei (%),[3],9.63% and 17.68%
same,Population Tubulin-Different-Phenotype (%),[3],1.45% and 0.62%
same,Total Cell Count,[3],541 and 198
same,Population Apoptotic (%),[4],50% and 31.58%
same,Population Fragmented Nuclei (%),[4],2.96% and 3.38%
same,Population Healthy Nuclei (%),[4],68.34% and 70.95%
same,Population Hoechst High Intensity Objects (%),[4],0.23% and 0%
same,Population Membrane Permeable-Phenotype (%),[4],43% and 73.33%
same,Population Mitotic Cells (%),[4],50% and 68.42%
same,Population Normal (%),[4],99.77% and 100%
same,Population Pyknosed Nuclei (%),[4],28.7% and 25.68%
same,Population Tubulin-Different-Phenotype (%),[4],96.67% and 89.52%
same,Total Cell Count,[4],440 and 148
same,Population Apoptotic (%),[5],43.9% and 44.68%
same,Population Fragmented Nuclei (%),[5],2.54% and 3.2%
same,Population Healthy Nuclei (%),[5],89.11% and 83.14%
same,Population Hoechst High Intensity Objects (%),[5],0%
same,Population Membrane Permeable-Phenotype (%),[5],1.6% and 1.75%
same,Population Mitochondria Different-Phenotype (%),[5],0.34% and 6.64%
same,Population Mitotic Cells (%),[5],56.1% and 55.32%
same,Population Normal (%),[5],100%
same,Population Pyknosed Nuclei (%),[5],8.34% and 13.66%
same,Population Tubulin-Different-Phenotype (%),[5],1.94% and 1.75%
same,Total Cell Count,[5],983 and 344
same,Population Apoptotic (%),[6],60.54% and 58.93%
same,Population Fragmented Nuclei (%),[6],4.41% and 4.12%
same,Population Healthy Nuclei (%),[6],68.57% and 62.94%
same,Population Hoechst High Intensity Objects (%),[6],0.18% and 0%
same,Population Membrane Permeable-Phenotype (%),[6],31.1% and 67.29%
same,Population Mitotic Cells (%),[6],39.46% and 41.07%
same,Population Normal (%),[6],99.82% and 100%
same,Population Pyknosed Nuclei (%),[6],27.02% and 32.94%
same,Population Tubulin-Different-Phenotype (%),[6],82.84% and 74.77%
